Here are results for 19 compounds from ChEMBL document CHEMBL2384950, “2-(3-Fluoro-4-methylsulfonylaminophenyl)propanamides as potent TRPV1 antagonists: structure activity relationships of the 2-oxy pyridine C-region” (Eur J Med Chem, 2013).

A value given as a limit tells only on which side of the number the result lay.

In test [1] the target is T1, Transient receptor potential cation channel subfamily V member 1 (Homo sapiens, UniProt Q8NER1). Nature of the test: Antagonist activity at human TRPV1 expressed in CHOK1 cells assessed as inhibition of pH 6 to 6.3-induced activity by FLIPR assay. Type of test: cell-based, CHO-K1.
T1 sequence (Q8NER1 whole entry): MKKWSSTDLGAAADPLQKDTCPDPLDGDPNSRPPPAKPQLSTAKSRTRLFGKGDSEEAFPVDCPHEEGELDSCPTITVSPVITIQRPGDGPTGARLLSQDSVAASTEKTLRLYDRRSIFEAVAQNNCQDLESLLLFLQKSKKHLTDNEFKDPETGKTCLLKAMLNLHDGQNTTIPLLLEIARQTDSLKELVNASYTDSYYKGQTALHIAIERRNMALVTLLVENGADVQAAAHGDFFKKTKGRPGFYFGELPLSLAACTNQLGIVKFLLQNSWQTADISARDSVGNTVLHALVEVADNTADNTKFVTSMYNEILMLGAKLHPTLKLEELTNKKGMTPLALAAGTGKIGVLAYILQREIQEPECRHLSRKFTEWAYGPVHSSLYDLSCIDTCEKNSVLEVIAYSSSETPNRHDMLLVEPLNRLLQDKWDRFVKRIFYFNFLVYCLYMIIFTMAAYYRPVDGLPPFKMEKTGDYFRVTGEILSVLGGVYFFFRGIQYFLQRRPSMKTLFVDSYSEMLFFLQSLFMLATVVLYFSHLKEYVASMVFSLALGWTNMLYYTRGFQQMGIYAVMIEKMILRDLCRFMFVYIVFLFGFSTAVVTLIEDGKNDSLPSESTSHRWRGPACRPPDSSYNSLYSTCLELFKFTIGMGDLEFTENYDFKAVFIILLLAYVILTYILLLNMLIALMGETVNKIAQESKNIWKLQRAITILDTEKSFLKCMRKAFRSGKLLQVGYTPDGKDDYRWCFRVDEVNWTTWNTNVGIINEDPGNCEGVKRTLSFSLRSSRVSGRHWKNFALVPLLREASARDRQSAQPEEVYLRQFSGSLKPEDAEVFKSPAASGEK
Test [2] has as its target T1, Transient receptor potential cation channel subfamily V member 1. The test is described as follows: Antagonist activity at human TRPV1 expressed in CHOK1 cells assessed as inhibition of capsaicin-induced activity by FLIPR assay. The test is classed as cell-based, CHO-K1.
The test system of test [3] is Mus musculus. The test is described as follows: Analgesic activity in NMRI mouse assessed as inhibition of formalin-induced nociceptive response at 0.3 mg/kg, po mesaured for 21 to 24 mins relative to control. The test is classed as functional. In short, it runs like this: (§1)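 Oral dosing in mice, randomized dose and vehicle groups, 10 animals per group, vehicle control each study. 20 μl 1% formalin in 0.9% NaCl injected subcutaneously into dorsal right hind paw. Time spent licking and biting the injected paw counted 21–24 min post-formalin. Reported as % inhibition (mean ± SEM) versus vehicle; Kruskal–Wallis test.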

Test [4] concerns Mus musculus. The test is described as follows: Analgesic activity in NMRI mouse assessed as inhibition of formalin-induced nociceptive response at 0.1 mg/kg, po mesaured for 21 to 24 mins relative to control. Type of test: functional. In short, it runs like this: as §1
For test [5], the target named is T1, Transient receptor potential cation channel subfamily V member 1. The test is described as follows: Antagonist activity at human TRPV1 expressed in CHOK1 cells assessed as inhibition of N-arachidonoyldopamine-induced activity after 5 mins by FLIPR assay. The test is classed as cell-based, CHO-K1.
Test [6] has the same target. The test is described as follows: Antagonist activity at human TRPV1 expressed in CHOK1 cells assessed as inhibition of heat 45 degC-induced activity after 5 mins by FLIPR assay. The test is classed as cell-based, CHO-K1.

As to `CC(C(=O)NCc1ccc(C(F)(F)F)nc1OCCC1CCCCN1C(=O)OC(C)(C)C)c1ccc(NS(C)(=O)=O)c(F)c1` (stereo not given), in test [1], the IC50 was determined as 16.6 nM. Besides, in test [2], the inhibition constant (Ki) turned out to be 0.3 nM.

As to `COc1ccc(COc2nc(C(F)(F)F)ccc2CNC(=O)C(C)c2ccc(NS(C)(=O)=O)c(F)c2)cc1` (stereo not given), in test [1], the 50% inhibitory concentration (IC50) came to 653 nM. Besides, the Ki in test [2] was 2.6 nM. In the case of `COCCOc1nc(C(F)(F)F)ccc1CNC(=O)C(C)c1ccc(NS(C)(=O)=O)c(F)c1` (stereo not given), the Ki in test [2] was found to be 49 nM. For the compound `CC(C(=O)NCc1ccc(C(F)(F)F)nc1OCCc1ccccc1)c1ccc(NS(C)(=O)=O)c(F)c1` (stereo not given), in test [1], the IC50 came to 27.6 nM. Moreover, the Ki in test [2] was 0.5 nM. As to `CC(C)COc1nc(C(F)(F)F)ccc1CNC(=O)C(C)c1ccc(NS(C)(=O)=O)c(F)c1` (stereo not given), the inhibition in vivo at 0.3 mg/kg in the test on Mus musculus [3] was 60.8%. For the same compound, the inhibition in vivo at 0.1 mg/kg in the test on Mus musculus [4] was determined as 63.4%. Further, the Ki in test [5] worked out at 0.29 nM. Moreover, the half-inhibitory concentration (IC50) in test [6] was 67.5 nM. Regarding `CC(C(=O)NCc1ccc(C(F)(F)F)nc1OCc1cccc(Cl)c1)c1ccc(NS(C)(=O)=O)c(F)c1` (stereo not given), the 50% inhibitory concentration (IC50) in test [1] was found to be 95 nM. For the same compound, the inhibition constant (Ki) in test [2] turned out to be 4.9 nM. On the same counts, the results for `CC(C(=O)NCc1ccc(C(F)(F)F)nc1OC[C@@H]1C[C@H]1C)c1ccc(NS(C)(=O)=O)c(F)c1` (stereo not given in full) are 5.1 nM and 0.3 nM. As to `CC1CC(C)CC(Oc2nc(C(F)(F)F)ccc2CNC(=O)C(C)c2ccc(NS(C)(=O)=O)c(F)c2)C1` (stereo not given), in test [1], the IC50 was 174 nM. `CC1CCN(c2nc(C(F)(F)F)ccc2CNC(=O)C(C)c2ccc(NS(C)(=O)=O)c(F)c2)CC1` (stereo not given): the inhibition constant Ki in test [5] was 0.23 nM. In test [6], the half-inhibitory concentration (IC50) worked out at 4.5 nM. Regarding `CCCCC(CCC)Oc1nc(C(F)(F)F)ccc1CNC(=O)C(C)c1ccc(NS(C)(=O)=O)c(F)c1` (stereo not given), in test [2], the Ki was determined as 0.5 nM.

As for `CC(C(=O)NCc1ccc(C(C)(C)C)cc1)c1ccc(NS(C)(=O)=O)c(F)c1` (stereo not given), the half-inhibitory concentration (IC50) in test [1] is 1990 nM. Moreover, the inhibitory constant (Ki) in test [2] turned out to be 44.5 nM.

On to `CC(C(=O)NCc1ccc(C(F)(F)F)nc1OC1CCNCC1)c1ccc(NS(C)(=O)=O)c(F)c1` (stereo not given), for which the IC50 in test [1] was > 10000 nM.

Consider `CC(C(=O)NCc1ccc(C(F)(F)F)nc1OCC1CCNCC1)c1ccc(NS(C)(=O)=O)c(F)c1` (stereo not given), for which, in test [1], the 50% inhibitory concentration (IC50) is > 10000 nM. As to `CC(C(=O)NCc1ccc(C(F)(F)F)nc1OCc1cc(Cl)cc(Cl)c1)c1ccc(NS(C)(=O)=O)c(F)c1` (stereo not given), in test [1], the half-inhibitory concentration (IC50) was found to be 114 nM. The Ki in test [2] is 2.6 nM. Take `CCOCCOc1nc(C(F)(F)F)ccc1CNC(=O)C(C)c1ccc(NS(C)(=O)=O)c(F)c1` (stereo not given): the Ki in test [2] stood at 50 nM.

As to `CC(C(=O)NCc1ccc(C(F)(F)F)nc1OCc1ccccc1)c1ccc(NS(C)(=O)=O)c(F)c1` (stereo not given), the inhibition in vivo at 0.3 mg/kg with Mus musculus [3] turned out to be 54.1%. For the same compound, in the test with Mus musculus [4], the inhibition in vivo at 0.1 mg/kg was determined as 41.8%. For the same compound, in test [5], the Ki worked out at 0.001 nM. Also, the IC50 in test [6] was found to be 52.3 nM. Take `CC(C(=O)NCc1ccc(C(F)(F)F)nc1OCc1cc(F)cc(F)c1)c1ccc(NS(C)(=O)=O)c(F)c1` (stereo not given): the IC50 in test [1] amounted to 93 nM. Besides, in test [2], the inhibitory constant (Ki) worked out at 1 nM. With `CC(C(=O)NCc1ccc(C(F)(F)F)nc1OCc1cccc(F)c1)c1ccc(NS(C)(=O)=O)c(F)c1` (stereo not given), the IC50 in test [1] is 69 nM. Also, in test [2], the Ki turned out to be 0.8 nM. As to `CCC(CC)Oc1nc(C(F)(F)F)ccc1CNC(=O)C(C)c1ccc(NS(C)(=O)=O)c(F)c1` (stereo not given), in test [1], the IC50 is > 10000 nM.

What is called IC50 is the midpoint of a concentration-inhibition curve. One may read the Ki as a measure of affinity in units of concentration, obtained from inhibition or displacement. A word on the inhibition in vivo: it is the change of the read-out against control, counted positive when it falls.
